Measurements published in ChEMBL document CHEMBL1158416, “Synthesis of yashabushidiol and its analogues and their cytotoxic activity against cancer cell lines” (Bioorg Med Chem Lett, 2009).
Converted amounts (≈) assume the structure as drawn.

Legend:
Assay type in all cases: functional, cell-based
THP-1 = test: Antiproliferative activity against human THP1 cells after 48 hrs by MTT assay; settings: THP-1, 48 h
How it was run: (§1)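 Cells in exponential growth exposed to a range of test concentrations for 48 h; growth inhibition read by MTT. IC50 taken as the concentration giving a 50% fall in cell number relative to untreated control cultures, derived by regression analysis.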

U-937 = test: Antiproliferative activity against human U937 cells after 48 hrs by MTT assay; settings: U-937, 48 h; how it was run: as §1
A-375 = test: Antiproliferative activity against human A375 cells after 48 hrs by MTT assay; settings: A-375, 48 h; how it was run: as §1

IC50 (THP-1) [µg/mL]	IC50 (U-937) [µg/mL]	IC50 (A-375) [µg/mL]	Compound
12.6 (≈ 42 µM)	33 (≈ 110 µM)	57.8 (≈ 192 µM)	Oc1ccc(CC[C@@H](O)C[C@@H](O)CCc2ccccc2)cc1
12.8 (≈ 42.7 µM)	31.1 (≈ 103 µM)	56.3 (≈ 187 µM)	Oc1ccc(CC[C@H](O)C[C@@H](O)CCc2ccccc2)cc1

Continued, compound first:

Compound	IC50 (THP-1) [µg/mL]	IC50 (U-937) [µg/mL]	IC50 (A-375) [µg/mL]
O[C@@H](CCc1ccccc1)C[C@@H](O)CCc1ccccc1	99.8 (≈ 351 µM)	128 (≈ 451 µM)	148 (≈ 520 µM)
O[C@H](CCc1ccccc1)C[C@@H](O)CCc1ccccc1	40.5 (≈ 142 µM)	188 (≈ 660 µM)	164 (≈ 578 µM)
COc1cc(CC[C@H](O)C[C@@H](O)CCc2ccccc2)ccc1O	42.7 (≈ 129 µM)	27.7 (≈ 83.7 µM)	69.1 (≈ 209 µM)
COc1cc(CC[C@@H](O)C[C@@H](O)CCc2ccccc2)ccc1O	72.2 (≈ 219 µM)	32.7 (≈ 98.9 µM)	75.2 (≈ 228 µM)
